From ChEMBL document CHEMBL4043093, “2-Oxo-3, 4-dihydropyrimido[4, 5-d]pyrimidinyl derivatives as new irreversible pan fibroblast growth factor receptor (FGFR) inhibitors” (Eur J Med Chem, 2017)

Key:
[1] = system: Tyrosine-protein kinase ABL1 (Homo sapiens), P00519 [Q252H]; assay: Inhibition of human non-phosphorylated ABL1 Q252H mutant (S229 to K512 residues) expressed in HEK293 cells assessed as residual activity at 1000 nM after 30 mins by Kinomescan method relative to control; type: cell-based
Summary of the method: (§1)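 KINOMEscan binding panel of 456 kinases, with the test compound at a single concentration of 1 µM. Read-out is Percent Control.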

[2] = molecular target: Tyrosine-protein kinase Mer (Homo sapiens) (UniProt Q12866); assay: Inhibition of wild-type human partial length MERTK (R557 to L884 residues) expressed in Escherichia coli BL21 assessed as residual activity at 1000 nM after 30 mins by Kinomescan method relative to control
[3] = molecular target: Ribosomal protein S6 kinase alpha-3 (Homo sapiens) (UniProt P51812); assay: Inhibition of wild-type human partial length C-terminal RSK3 kinase domain 2 (V403 to K700 residues) expressed in Escherichia coli BL21 assessed as residual activity at 1000 nM after 30 mins by Kinomescan method relative to control
[4] = molecular target: Mitogen-activated protein kinase kinase kinase kinase 1 (Homo sapiens) (UniProt Q92918); assay: Inhibition of wild-type human full length HPK1 (M1 to R799 residues) expressed in Escherichia coli BL21 assessed as residual activity at 1000 nM after 30 mins by Kinomescan method relative to control
Summary of the method: (§2)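 Single-concentration screen at 1 µM across a 456-kinase KINOMEscan panel. The read-out is Percent Control for each kinase.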

[5] = molecular target: SNF-related serine/threonine-protein kinase (Homo sapiens) (UniProt Q9NRH2); assay: Inhibition of wild-type human partial length SNRK (M1 to E339 residues) expressed in HEK293 cells assessed as residual activity at 1000 nM after 30 mins by Kinomescan method relative to control; type: cell-based
Chain of SNF-related serine/threonine-protein kinase (Homo sapiens) (Q9NRH2 whole entry, the tested form may be a part): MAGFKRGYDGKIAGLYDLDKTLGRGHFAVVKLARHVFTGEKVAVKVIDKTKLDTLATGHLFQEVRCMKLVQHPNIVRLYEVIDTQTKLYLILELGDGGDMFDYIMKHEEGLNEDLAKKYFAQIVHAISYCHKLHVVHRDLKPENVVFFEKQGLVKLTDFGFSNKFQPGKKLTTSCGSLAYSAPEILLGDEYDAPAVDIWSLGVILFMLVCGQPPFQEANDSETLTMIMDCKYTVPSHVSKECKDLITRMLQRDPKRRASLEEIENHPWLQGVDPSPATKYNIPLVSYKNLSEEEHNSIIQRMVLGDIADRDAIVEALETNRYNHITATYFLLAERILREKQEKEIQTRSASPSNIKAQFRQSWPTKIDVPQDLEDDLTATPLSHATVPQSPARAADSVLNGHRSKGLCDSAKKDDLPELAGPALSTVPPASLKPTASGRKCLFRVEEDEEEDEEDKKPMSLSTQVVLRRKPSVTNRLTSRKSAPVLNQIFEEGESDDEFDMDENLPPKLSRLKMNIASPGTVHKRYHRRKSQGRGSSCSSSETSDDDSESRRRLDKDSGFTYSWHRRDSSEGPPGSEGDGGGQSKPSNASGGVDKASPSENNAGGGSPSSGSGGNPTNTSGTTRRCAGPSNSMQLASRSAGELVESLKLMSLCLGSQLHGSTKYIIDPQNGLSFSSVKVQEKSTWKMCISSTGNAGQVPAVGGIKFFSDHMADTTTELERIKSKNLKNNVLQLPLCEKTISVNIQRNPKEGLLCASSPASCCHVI

[6] = molecular target: Rho-associated protein kinase 1 (Homo sapiens) (UniProt Q13464); assay: Inhibition of wild-type human partial length ROCK1 (M1 to R415 residues) expressed in HEK293 cells assessed as residual activity at 1000 nM after 30 mins by Kinomescan method relative to control; type: cell-based
[7] = molecular target: LIM domain kinase 1 (Homo sapiens) (UniProt P53667); assay: Inhibition of wild-type human full length LIMK1 (M1 to D647 residues) expressed in Escherichia coli BL21 assessed as residual activity at 1000 nM after 30 mins by Kinomescan method relative to control; summary of the method: as §2
[8] = molecular target: Mitogen-activated protein kinase kinase kinase 6 (Homo sapiens) (UniProt O95382); assay: Inhibition of wild-type human partial length ASK2 (M278 to R972 residues) expressed in HEK293 cells assessed as residual activity at 1000 nM after 30 mins by Kinomescan method relative to control; type: cell-based
[9] = molecular target: Serine/threonine-protein kinase D2 (Homo sapiens) (UniProt Q9BZL6); assay: Inhibition of wild-type human partial length PRKD2 (A519 to E838 residues) expressed in Escherichia coli BL21 assessed as residual activity at 1000 nM after 30 mins by Kinomescan method relative to control
[10] = molecular target: Tyrosine-protein kinase Yes (Homo sapiens) (UniProt P07947); assay: Inhibition of wild-type human partial length YES (T257 to L543 residues) expressed in Escherichia coli BL21 assessed as residual activity at 1000 nM after 30 mins by Kinomescan method relative to control
[11] = molecular target: Myosin light chain kinase, smooth muscle (Homo sapiens) (UniProt Q15746); assay: Inhibition of wild-type human full length MYLK (M854 to E1845 residues) expressed in HEK293 cells assessed as residual activity at 1000 nM after 30 mins by Kinomescan method relative to control; type: cell-based; summary of the method: as §2
[12] = molecular target: Mitogen-activated protein kinase 15 (Homo sapiens) (UniProt Q8TD08); assay: Inhibition of wild-type human partial length ERK8 (M1 to P437 residues) expressed in Escherichia coli BL21 assessed as residual activity at 1000 nM after 30 mins by Kinomescan method relative to control
Chain of Mitogen-activated protein kinase 15 (Homo sapiens) (Q8TD08 whole entry, the tested form may be a part): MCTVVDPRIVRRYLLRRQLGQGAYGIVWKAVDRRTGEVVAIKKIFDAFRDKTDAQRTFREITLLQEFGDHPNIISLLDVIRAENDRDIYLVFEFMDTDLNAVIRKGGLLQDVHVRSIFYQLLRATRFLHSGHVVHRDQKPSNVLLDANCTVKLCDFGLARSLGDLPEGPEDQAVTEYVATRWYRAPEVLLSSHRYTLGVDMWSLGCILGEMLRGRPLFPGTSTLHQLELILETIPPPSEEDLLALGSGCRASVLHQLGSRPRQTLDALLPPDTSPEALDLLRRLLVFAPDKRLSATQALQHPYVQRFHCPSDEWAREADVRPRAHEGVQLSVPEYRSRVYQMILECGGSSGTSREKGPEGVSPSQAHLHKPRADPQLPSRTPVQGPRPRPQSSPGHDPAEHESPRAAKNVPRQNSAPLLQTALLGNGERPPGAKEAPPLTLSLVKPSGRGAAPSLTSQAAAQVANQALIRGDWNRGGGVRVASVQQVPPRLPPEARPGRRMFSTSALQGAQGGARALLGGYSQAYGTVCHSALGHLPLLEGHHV

[13] = molecular target: MAP kinase-activated protein kinase 2 (Homo sapiens) (UniProt P49137); assay: Inhibition of wild-type human partial length MAPKAPK2 (V48 to D345 residues) expressed in Escherichia coli BL21 assessed as residual activity at 1000 nM after 30 mins by Kinomescan method relative to control
Chain of MAP kinase-activated protein kinase 2 (Homo sapiens) (P49137 whole entry, looked up, the tested form may be a part): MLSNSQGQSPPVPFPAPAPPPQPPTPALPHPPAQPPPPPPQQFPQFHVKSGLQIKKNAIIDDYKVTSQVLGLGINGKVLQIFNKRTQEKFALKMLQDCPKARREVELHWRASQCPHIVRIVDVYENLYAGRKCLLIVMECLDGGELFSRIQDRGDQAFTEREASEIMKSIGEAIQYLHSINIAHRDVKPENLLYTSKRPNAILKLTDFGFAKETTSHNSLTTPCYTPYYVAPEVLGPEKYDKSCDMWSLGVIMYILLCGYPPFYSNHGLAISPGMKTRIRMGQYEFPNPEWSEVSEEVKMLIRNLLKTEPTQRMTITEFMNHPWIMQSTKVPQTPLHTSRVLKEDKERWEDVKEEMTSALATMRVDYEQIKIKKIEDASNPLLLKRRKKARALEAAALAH

[14] = molecular target: Angiopoietin-1 receptor (Homo sapiens) (UniProt Q02763); assay: Inhibition of wild-type human partial length TIE2 (N804 to T1112 residues) expressed in Escherichia coli BL21 assessed as residual activity at 1000 nM after 30 mins by Kinomescan method relative to control
[15] = molecular target: Mitogen-activated protein kinase 8 (Homo sapiens) (UniProt P45983); assay: Inhibition of wild-type human full length JNK1 (M1 to Q384 residues) expressed in HEK293 cells assessed as residual activity at 1000 nM after 30 mins by Kinomescan method relative to control; type: cell-based; summary of the method: as §2
[16] = molecular target: Phosphatidylinositol 4,5-bisphosphate 3-kinase catalytic subunit alpha isoform (Homo sapiens) (UniProt P42336); assay: Inhibition of wild-type human partial length PIK3CA (R108 to N1068 residues) expressed in HEK293 cells assessed as residual activity at 1000 nM after 30 mins by Kinomescan method relative to control; type: cell-based
Chain of Phosphatidylinositol 4,5-bisphosphate 3-kinase catalytic subunit alpha isoform (Homo sapiens) (P42336 whole entry, the tested form may be a part, canonical isoform): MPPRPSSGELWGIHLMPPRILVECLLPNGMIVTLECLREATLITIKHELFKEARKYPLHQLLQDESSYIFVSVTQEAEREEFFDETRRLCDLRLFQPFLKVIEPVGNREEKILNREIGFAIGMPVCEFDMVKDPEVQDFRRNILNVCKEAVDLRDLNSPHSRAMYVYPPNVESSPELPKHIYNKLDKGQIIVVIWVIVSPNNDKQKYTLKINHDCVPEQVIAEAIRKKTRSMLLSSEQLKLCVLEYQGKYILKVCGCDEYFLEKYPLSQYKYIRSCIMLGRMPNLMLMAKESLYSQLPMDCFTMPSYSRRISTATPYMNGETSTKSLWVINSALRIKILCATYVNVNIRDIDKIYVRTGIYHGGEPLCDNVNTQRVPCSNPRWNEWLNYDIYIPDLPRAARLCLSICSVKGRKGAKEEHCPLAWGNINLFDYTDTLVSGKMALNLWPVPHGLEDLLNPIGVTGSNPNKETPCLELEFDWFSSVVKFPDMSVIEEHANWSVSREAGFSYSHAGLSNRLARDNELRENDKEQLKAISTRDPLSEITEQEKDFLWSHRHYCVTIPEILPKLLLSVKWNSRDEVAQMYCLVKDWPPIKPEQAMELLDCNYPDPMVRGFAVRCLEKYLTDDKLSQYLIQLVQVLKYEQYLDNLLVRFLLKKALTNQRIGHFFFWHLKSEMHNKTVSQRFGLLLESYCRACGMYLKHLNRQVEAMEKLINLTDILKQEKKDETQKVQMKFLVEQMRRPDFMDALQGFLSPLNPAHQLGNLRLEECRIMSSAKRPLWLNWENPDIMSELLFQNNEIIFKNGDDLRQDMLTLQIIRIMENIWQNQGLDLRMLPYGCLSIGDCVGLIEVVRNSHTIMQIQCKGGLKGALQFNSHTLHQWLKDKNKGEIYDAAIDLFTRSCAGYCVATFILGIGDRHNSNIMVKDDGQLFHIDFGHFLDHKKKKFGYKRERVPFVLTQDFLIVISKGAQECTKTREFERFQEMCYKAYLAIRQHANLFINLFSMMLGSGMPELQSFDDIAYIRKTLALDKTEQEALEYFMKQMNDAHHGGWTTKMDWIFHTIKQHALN

[17] = molecular target: NUAK family SNF1-like kinase 1 (Homo sapiens) (UniProt O60285); assay: Inhibition of wild-type human partial length ARK5 (E25 to I332 residues) expressed in Escherichia coli BL21 assessed as residual activity at 1000 nM after 30 mins by Kinomescan method relative to control
[18] = molecular target: STE20-like serine/threonine-protein kinase (Homo sapiens) (UniProt Q9H2G2); assay: Inhibition of wild-type human partial length SLK (S14 to A307 residues) expressed in Escherichia coli BL21 assessed as residual activity at 1000 nM after 30 mins by Kinomescan method relative to control
Chain of STE20-like serine/threonine-protein kinase (Homo sapiens) (Q9H2G2 whole entry, looked up, the tested form may be a part): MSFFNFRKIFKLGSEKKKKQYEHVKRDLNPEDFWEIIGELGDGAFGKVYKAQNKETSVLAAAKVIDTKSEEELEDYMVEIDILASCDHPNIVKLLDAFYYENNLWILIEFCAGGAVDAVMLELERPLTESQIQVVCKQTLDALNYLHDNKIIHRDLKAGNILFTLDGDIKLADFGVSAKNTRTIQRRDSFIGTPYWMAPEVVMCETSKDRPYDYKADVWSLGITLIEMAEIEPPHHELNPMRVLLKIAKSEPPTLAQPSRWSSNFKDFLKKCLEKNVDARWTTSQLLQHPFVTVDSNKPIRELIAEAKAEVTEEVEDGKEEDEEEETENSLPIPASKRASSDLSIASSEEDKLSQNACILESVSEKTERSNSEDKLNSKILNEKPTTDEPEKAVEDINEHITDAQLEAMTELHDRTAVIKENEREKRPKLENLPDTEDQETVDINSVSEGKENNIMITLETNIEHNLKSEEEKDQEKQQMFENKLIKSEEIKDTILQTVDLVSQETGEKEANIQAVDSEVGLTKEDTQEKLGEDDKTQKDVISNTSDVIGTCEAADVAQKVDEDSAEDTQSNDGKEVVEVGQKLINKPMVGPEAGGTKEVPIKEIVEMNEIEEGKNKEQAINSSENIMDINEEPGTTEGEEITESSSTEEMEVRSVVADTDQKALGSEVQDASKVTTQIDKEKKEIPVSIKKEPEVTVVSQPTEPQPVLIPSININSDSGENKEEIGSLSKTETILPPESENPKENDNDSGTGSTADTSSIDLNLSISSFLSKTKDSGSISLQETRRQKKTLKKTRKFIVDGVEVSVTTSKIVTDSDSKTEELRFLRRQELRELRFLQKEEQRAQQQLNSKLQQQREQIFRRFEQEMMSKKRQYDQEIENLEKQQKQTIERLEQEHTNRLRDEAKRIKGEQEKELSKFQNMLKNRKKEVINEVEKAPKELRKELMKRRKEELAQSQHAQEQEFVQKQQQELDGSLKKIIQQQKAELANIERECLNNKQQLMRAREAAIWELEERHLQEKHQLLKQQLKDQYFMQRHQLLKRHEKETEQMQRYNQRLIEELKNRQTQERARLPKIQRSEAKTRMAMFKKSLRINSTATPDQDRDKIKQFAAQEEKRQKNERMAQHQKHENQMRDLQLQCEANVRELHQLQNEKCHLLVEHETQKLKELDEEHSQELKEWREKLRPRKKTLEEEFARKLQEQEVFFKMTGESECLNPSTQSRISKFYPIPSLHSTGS

[19] = molecular target: Tyrosine-protein kinase CSK (Homo sapiens) (UniProt P41240); assay: Inhibition of wild-type human full length CSK (M1 to L450 residues) expressed in Escherichia coli BL21 assessed as residual activity at 1000 nM after 30 mins by Kinomescan method relative to control
Chain of Tyrosine-protein kinase CSK (Homo sapiens) (P41240 2-450 limits assumed): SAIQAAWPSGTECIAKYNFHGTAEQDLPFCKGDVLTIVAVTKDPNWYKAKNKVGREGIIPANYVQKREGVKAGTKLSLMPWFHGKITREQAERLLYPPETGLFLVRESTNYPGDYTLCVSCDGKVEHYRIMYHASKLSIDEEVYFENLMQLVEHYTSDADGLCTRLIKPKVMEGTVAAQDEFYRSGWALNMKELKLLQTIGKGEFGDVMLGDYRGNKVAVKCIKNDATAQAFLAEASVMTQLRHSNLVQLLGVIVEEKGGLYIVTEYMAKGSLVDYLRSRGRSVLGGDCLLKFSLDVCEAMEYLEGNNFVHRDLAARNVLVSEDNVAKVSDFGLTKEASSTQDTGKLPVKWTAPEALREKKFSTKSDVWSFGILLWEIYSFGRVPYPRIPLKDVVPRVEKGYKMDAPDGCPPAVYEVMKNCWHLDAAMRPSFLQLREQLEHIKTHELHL
Summary of the method: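 Single-point screen at a fixed 1 µM, run within a 456-kinase DiscoveRx KINOMEscan panel. Each kinase's read-out is Percent Control, i.e. signal relative to a control without compound. Hits were scored by a Percent Control < 35 cut-off, and an S(35) selectivity score was calculated across the non-mutant kinases.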

[20] = molecular target: Mitogen-activated protein kinase 12 (Homo sapiens) (UniProt P53778); assay: Inhibition of wild-type human full length p38-gamma (M1 to L367 residues) expressed in HEK293 cells assessed as residual activity at 1000 nM after 30 mins by Kinomescan method relative to control; type: cell-based
Chain of Mitogen-activated protein kinase 12 (Homo sapiens) (P53778 whole entry, the tested form may be a part): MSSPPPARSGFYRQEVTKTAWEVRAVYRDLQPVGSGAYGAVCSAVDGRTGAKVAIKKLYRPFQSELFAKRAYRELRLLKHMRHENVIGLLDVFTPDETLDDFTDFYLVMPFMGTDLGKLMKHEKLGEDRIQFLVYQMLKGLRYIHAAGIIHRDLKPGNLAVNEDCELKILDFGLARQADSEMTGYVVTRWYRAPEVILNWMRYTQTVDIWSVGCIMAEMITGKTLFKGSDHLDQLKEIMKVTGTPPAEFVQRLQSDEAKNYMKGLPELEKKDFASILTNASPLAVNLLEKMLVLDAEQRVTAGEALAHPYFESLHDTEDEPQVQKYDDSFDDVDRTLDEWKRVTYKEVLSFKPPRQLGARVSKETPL

[21] = system: Epidermal growth factor receptor (Homo sapiens), P00533 [UNDEFINED MUTATION]; assay: Inhibition of human partial length EGFR E746-A750del mutant expressed in Escherichia coli BL21 assessed as residual activity at 1000 nM after 30 mins by Kinomescan method relative to control; summary of the method: as §1

In the case of COc1cc(OC)c(Cl)c(N2Cc3cnc(Nc4ccc(F)cc4)nc3N(C3CCN(C(=O)/C=C/CN(C)C)CC3)C2=O)c1Cl, the Activity [1] is reported as 33%, the Activity [2] is reported as 85% and the Activity [3] is reported as 88%. It also gave an Activity [4] of 32%, an Activity [5] of 100% and an Activity [6] of 100%. For the same compound, the Activity [7] was 100%, the Activity [8] was 100% and the Activity [9] was 98%. It also gave an Activity [10] of 34%, an Activity [11] of 100% and an Activity [12] of 100%. It also gave an Activity [13] of 99%, an Activity [14] of 26% and an Activity [15] of 87%. For the same compound, the Activity [16] was 100%, the Activity [17] was 100% and the Activity [18] was 100%. It also gave an Activity [19] of 100%, an Activity [20] of 89% and an Activity [21] of 100%.
